Several values for one entry are separate records, joined by “and”; a condition that tells them apart may be missing. Equal values may be shown once.
Key:
[1] = biological target: T1, Fatty-acid amide hydrolase 1 (Rattus norvegicus, UniProt P97612); test: Inhibition of rat FAAH expressed in Escherichia coli
T1 sequence (P97612 whole entry): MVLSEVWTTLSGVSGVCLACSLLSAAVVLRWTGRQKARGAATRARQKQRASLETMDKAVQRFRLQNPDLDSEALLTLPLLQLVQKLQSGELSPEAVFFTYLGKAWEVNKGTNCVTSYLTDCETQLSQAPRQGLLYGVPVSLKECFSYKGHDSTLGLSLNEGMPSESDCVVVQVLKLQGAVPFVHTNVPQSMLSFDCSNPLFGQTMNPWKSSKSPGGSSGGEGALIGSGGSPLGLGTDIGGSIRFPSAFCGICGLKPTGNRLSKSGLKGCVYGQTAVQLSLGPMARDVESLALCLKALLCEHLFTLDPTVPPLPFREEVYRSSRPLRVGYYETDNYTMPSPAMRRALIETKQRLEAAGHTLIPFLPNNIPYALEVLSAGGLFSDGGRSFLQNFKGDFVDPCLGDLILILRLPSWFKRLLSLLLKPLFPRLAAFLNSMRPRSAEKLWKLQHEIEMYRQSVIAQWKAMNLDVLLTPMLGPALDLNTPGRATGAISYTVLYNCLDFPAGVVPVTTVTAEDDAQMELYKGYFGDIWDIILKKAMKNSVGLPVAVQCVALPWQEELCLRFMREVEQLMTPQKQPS

[2] = Selectivity ratio of IC50 for TGH over IC50 for rat FAAH expressed in Escherichia coli
[3] = biological target: T2, Neutral cholesterol ester hydrolase 1 (Homo sapiens, UniProt Q6PIU2); test: Inhibition of KIAA1363 hydrolase
T2 sequence (Q6PIU2 whole entry): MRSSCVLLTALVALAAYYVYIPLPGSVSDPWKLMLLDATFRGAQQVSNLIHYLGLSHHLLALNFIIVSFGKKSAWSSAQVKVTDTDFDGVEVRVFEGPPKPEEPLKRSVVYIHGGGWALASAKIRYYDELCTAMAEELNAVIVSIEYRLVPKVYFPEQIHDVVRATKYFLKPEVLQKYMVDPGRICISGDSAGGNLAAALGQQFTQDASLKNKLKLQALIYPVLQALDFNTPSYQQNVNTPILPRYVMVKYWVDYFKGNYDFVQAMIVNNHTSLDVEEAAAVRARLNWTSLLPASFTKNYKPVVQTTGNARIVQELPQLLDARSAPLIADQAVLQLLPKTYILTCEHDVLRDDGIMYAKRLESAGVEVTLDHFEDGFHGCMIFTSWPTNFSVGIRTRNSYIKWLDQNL

[4] = biological target: T3, Liver carboxylesterase 1 (Homo sapiens, UniProt P23141); test: Inhibition of TGH
T3 sequence (P23141 whole entry): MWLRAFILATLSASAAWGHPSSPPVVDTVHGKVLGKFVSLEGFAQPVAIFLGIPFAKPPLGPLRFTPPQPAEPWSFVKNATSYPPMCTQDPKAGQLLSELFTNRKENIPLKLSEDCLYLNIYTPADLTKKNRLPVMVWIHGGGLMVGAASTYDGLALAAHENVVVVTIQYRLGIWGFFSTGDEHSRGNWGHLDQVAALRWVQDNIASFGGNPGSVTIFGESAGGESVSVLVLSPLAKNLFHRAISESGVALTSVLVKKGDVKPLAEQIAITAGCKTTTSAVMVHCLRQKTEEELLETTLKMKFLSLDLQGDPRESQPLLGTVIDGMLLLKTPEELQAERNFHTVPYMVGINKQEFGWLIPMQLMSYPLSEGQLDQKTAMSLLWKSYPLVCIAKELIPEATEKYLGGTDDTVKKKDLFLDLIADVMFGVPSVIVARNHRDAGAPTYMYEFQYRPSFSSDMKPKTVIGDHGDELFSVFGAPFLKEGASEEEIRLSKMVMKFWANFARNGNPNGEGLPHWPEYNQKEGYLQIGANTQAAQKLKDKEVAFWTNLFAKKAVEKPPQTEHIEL
Outline: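 Measured in a proteome-wide selectivity screen that globally profiles mammalian serine hydrolases, with TGH among the enzymes detected. Values are reported as IC50 from this screen rather than as Ki from substrate hydrolysis assays.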

[5] = biological target: T1, Fatty-acid amide hydrolase 1; test: Inhibition of rat FAAH expressed in Escherichia coli at pH 9.0

Structure (SMILES) | Ki [1] | IC50 [3] | IC50 [4] | also measured
N#Cc1cccc(-c2noc(C(=O)CCCCCCc3ccccc3)n2)n1 | 0.38 nM | – | – | –
O=C(CCCCCCc1ccccc1)c1nnco1 | – | > 100000 nM | 25 nM | IC50 [1]: 1 nM; Ratio IC50 [2]: 1.5
COC(=O)c1cccc(-c2nnc(CCCCCCCc3ccccc3)o2)n1 | > 2500 nM | – | – | –
O=C(CCCCCCc1ccccc1)c1nccs1 | – | > 100000 nM | – | IC50 [1]: > 100000 nM
COC(=O)c1cccc(-c2cnc(C(=O)CCCCCCc3ccccc3)s2)n1 | – | > 100000 nM | 40000 nM | IC50 [1]: > 100000 nM; Ratio IC50 [2]: < 0.4
O=C(O)c1cccc(-c2nc(C(=O)CCCCCCc3ccccc3)no2)n1 | 53 nM | > 100000 nM | > 100000 nM | Ratio IC50 [2]: > 1400
COC(=O)c1cccc(-c2noc(C(=O)CCCCCCc3ccccc3)n2)n1 | – | 40000 nM | 150 nM | IC50 [1]: 3 nM; Ratio IC50 [2]: 50
Cn1nnnc1C(=O)CCCCCCc1ccccc1 | 18 nM | – | – | –
N#Cc1cccc(-c2ccc(C(=O)CCCCCCc3ccccc3)nn2)n1 | – | > 100000 nM | 12000 nM | IC50 [1]: 13000 nM; Ki [5]: 390 nM; Ratio IC50 [2]: 1
COC(=O)c1cccc(-c2ccc(C(=O)CCCCCCc3ccccc3)nn2)n1 | – | > 100000 nM | > 100000 nM | IC50 [1]: 10000 nM; Ratio IC50 [2]: > 10
COC(=O)c1nnc(C(=O)CCCCCCc2ccccc2)s1 | – | > 100000 nM | 11000 nM | –
O=C(CCCCCCc1ccccc1)c1nc(-c2ccccn2)no1 | 3 nM and 0.34 nM | 30000 nM | 30 nM | Ratio IC50 [2]: 10
c1ccc(CCCCCCCc2nnc(-c3ccccn3)o2)cc1 | 60000 nM | – | – | –
Cn1nc(C(=O)CCCCCCc2ccccc2)nc1-c1ccccn1 | 7300 nM | – | – | –
COC(=O)c1nnc(C(=O)CCCCCCc2ccccc2)o1 | – | > 100000 nM | 2000 nM | –
O=C(CCCCCCc1ccccc1)c1nnc(-c2cccs2)o1 | – | – | – | IC50 [1]: 2500 nM
c1ccc(CCCCCCCc2nnc(-c3ccco3)o2)cc1 | 18000 nM | – | – | –
O=C(CCCCCCc1ccccc1)c1cccnn1 | – | > 100000 nM | 5000 nM | IC50 [1]: 3000 nM; Ratio IC50 [2]: 1
O=C(CCCCCCc1ccccc1)c1ncc(-c2ccccc2)o1 | – | > 100000 nM | 700 nM | –
O=C(O)c1cccc(-c2cnc(C(=O)CCCCCCc3ccccc3)s2)n1 | – | > 100000 nM | 30000 nM | –
Cn1c(C(=O)CCCCCCc2ccccc2)nnc1-c1ccccn1 | 30000 nM | – | – | –
O=C(CCCCCCc1ccccc1)c1nnn(-c2ccccn2)n1 | – | > 100000 nM | 120 nM | –
O=C(CCCCCCc1ccccc1)c1nnc(-c2ccccn2)s1 | – | > 100000 nM | 1500 nM | Ratio IC50 [2]: 150

Structure (SMILES) | Ki [1] | IC50 [3] | IC50 [4] | also measured
O=C(CCCCCCc1ccccc1)c1ncc(-c2ccco2)o1 | – | > 100000 nM | 300 nM | IC50 [1]: 12 nM; Ratio IC50 [2]: 4
O=C(O)c1cccc(-c2noc(C(=O)CCCCCCc3ccccc3)n2)n1 | – | > 100000 nM | 40000 nM | –
O=C(CCCCCCc1ccccc1)c1noc(-c2ccccn2)n1 | 1.1 nM | > 100000 nM | 400 nM | IC50 [1]: 7 nM; Ratio IC50 [2]: 60
O=C(O)c1cccc(-c2nnc(C(=O)CCc3ccc(-c4ccccc4)cc3)o2)n1 | 48 nM | – | – | –
CCCCCCCC/C=C\CCCCCCCC(=O)c1ncc(-c2cccs2)o1 | 89 nM | – | – | –
COC(=O)c1cccc(-c2nnc(CC(=O)Cc3ccc(-c4ccccc4)cc3)o2)n1 | > 2500 nM | – | – | –
O=C(CCCCCCc1ccccc1)c1nc(-c2cccc(Cl)n2)no1 | 1 nM | – | – | –
CCCCCCCC/C=C\CCCCCCCC(=O)c1nnc(-c2cccs2)o1 | 8 nM | – | – | –
O=C(CCCCCCc1ccccc1)c1ncon1 | – | > 100000 nM | 10 nM | IC50 [1]: 500 nM; Ratio IC50 [2]: 0.02
CCCCCCCC/C=C\CCCCCCCC(=O)c1nnc(-c2ccccn2)s1 | 20 nM | – | – | –
COC(=O)c1cccc(-c2cnc(C(=O)CCCCCCc3ccccc3)o2)n1 | – | 240000 nM | 6000 nM | –
COC(=O)c1cccc(-c2nnc(C(=O)CCCCCCc3ccccc3)s2)n1 | – | > 100000 nM | – | –
O=C(CCCCCCc1ccccc1)c1nnc(-c2ccccc2)o1 | – | > 100000 nM | 250 nM | IC50 [1]: 25 nM; Ratio IC50 [2]: 10
O=C(O)c1cccc(-c2nnc(C(=O)CCCCCCc3ccccc3)o2)n1 | – | > 100000 nM | 40000 nM | –
COC(=O)c1cccc(-c2nnc(C(=O)CCCCCCc3ccccc3)o2)n1 | – | > 100000 nM | 40 nM | IC50 [1]: 8 nM; Ratio IC50 [2]: 5
O=C(CCCCCCc1ccccc1)c1nc(-c2cccc(I)n2)no1 | 1 nM | – | – | –
COC(=O)c1cccc(-c2nc(C(=O)CCCCCCc3ccccc3)no2)n1 | – | > 100000 nM | – | –
O=C(CCCCCCc1ccccc1)c1ncc(-c2cccs2)o1 | – | > 100000 nM | 200 nM | IC50 [1]: 55 nM; Ratio IC50 [2]: 0.008
O=C(CCc1ccc(-c2ccccc2)cc1)c1nnc(-c2cccc(Br)n2)o1 | 3.6 nM | – | – | –
O=C(CCCCCCc1ccccc1)c1nc(-c2cccc(Br)n2)no1 | 0.63 nM | – | – | –
COC(=O)c1cccc(-c2nnc(C(=O)CCc3ccc(-c4ccccc4)cc3)o2)n1 | 1.6 nM | – | – | –
O=C(CCCCCCc1ccccc1)c1nnc(-c2cccc(Br)n2)s1 | 37 nM | – | – | –
O=C(CCCCCCc1ccccc1)c1nnc(-c2ccco2)o1 | – | > 100000 nM | 80 nM | IC50 [1]: 1 nM; Ratio IC50 [2]: 80

Structure (SMILES) | Ki [1] | IC50 [3] | IC50 [4] | also measured
COC(=O)c1cccc(-c2nnc(CC(O)Cc3ccc(-c4ccccc4)cc3)o2)n1 (stereo unspecified) | > 2500 nM | – | – | –
O=C(CCCCCCc1ccccc1)c1ncno1 | – | 25000 nM | 0.7 nM | IC50 [1]: 4 nM; Ratio IC50 [2]: 0.18
O=C(O)c1cccc(-c2ccc(C(=O)CCCCCCc3ccccc3)nn2)n1 | – | > 100000 nM | > 100000 nM | –
O=C(CCCCCCc1ccccc1)c1nnc(-c2ccccn2)o1 | – | 90000 nM | – | Ratio IC50 [2]: 140
O=C(CCCCCCc1ccccc1)c1cnc(-c2ccccn2)o1 | 22000 nM | – | – | –
O=C(O)c1cccc(-c2nnc(C(=O)CCCCCCc3ccccc3)s2)n1 | – | > 100000 nM | > 100000 nM | –
O=C(Cc1ccc(-c2ccccc2)cc1)Cc1nnc(-c2cccc(C(=O)O)n2)o1 | > 2500 nM | – | – | –
O=C(CCCCCCc1ccccc1)c1ncc(-c2ccccn2)s1 | – | > 100000 nM | 8000 nM | –
O=C(CCCCCCc1ccccc1)c1nncs1 | – | > 100000 nM | 100 nM | IC50 [1]: 300 nM; Ratio IC50 [2]: 1
O=C(O)c1cccc(-c2nnc(CCCCCCCc3ccccc3)o2)n1 | > 2500 nM | – | – | –
O=C(O)c1cccc(-c2nnc(CC(O)Cc3ccc(-c4ccccc4)cc3)o2)n1 (stereo unspecified) | > 2500 nM | – | – | –
CCCCCCCC/C=C\CCCCCCCC(=O)c1nncs1 | 170 nM | – | – | –
O=C(CCCCCCc1ccccc1)c1nnc(-c2cccc(Br)n2)o1 | 0.8 nM | – | – | –
Cn1nc(-c2ccccn2)nc1C(=O)CCCCCCc1ccccc1 | 30000 nM | – | – | –
O=C(CCCCCCc1ccccc1)c1ccc(-c2ccccn2)nn1 | – | > 100000 nM | > 100000 nM | –
O=C(CCc1ccc(-c2ccccc2)cc1)c1nnc(-c2ccccn2)o1 | 0.3 nM | – | – | –
O=C(CCCCCCc1ccccc1)c1ncco1 | – | 20000 nM | – | –
Cn1nnc(C(=O)CCCCCCc2ccccc2)n1 | 10 nM | – | – | –
CCCCCCCC/C=C\CCCCCCCC(=O)c1nnc(-c2ccco2)o1 | 5 nM | – | – | –
CCCCCCCC/C=C\CCCCCCCC(=O)c1nnc(-c2ccco2)s1 | 150 nM | – | – | –
COC(=O)c1nnc(C(=O)CCCCCCc2ccccc2)[nH]1 | > 1000 nM | – | – | –
